In ChEMBL document CHEMBL1143602, “Evaluation of 8-arylsulfanyl, 8-arylsulfoxyl, and 8-arylsulfonyl adenine derivatives as inhibitors of the heat shock protein 90” (J Med Chem, 2005):
Where “and” joins values, the source holds several entries; their conditions need not be identical. Equal values may be shown once.

Legend:
[1] = target: Heat shock protein HSP90 (Homo sapiens, UniProt P07900+P08238); assay: Inhibition of Hsp90 protein as degradation of HER2 kinase in SKBr3 cells; format: functional, cell-based
[2] = target: Heat shock protein HSP 90-alpha (Mus musculus, UniProt P07901); assay: Displacement of 5 nM GM-BODIPY from mouse heat shock protein HSP90-alpha
[3] = tested on: SK-BR-3; assay: Inhibitory concentration against SKBr3 cell line; format: functional, cell-based; conditions: Homo sapiens
Procedure, shortened: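 Sulforhodamine B growth assay in SKBr3 cells grown in DME:F12 with 10% FBS at 37 °C, 5% CO2, attached overnight. Drug or DMSO was added in triplicate and serially diluted 1:1. Cells were grown 72 h, fixed with TCA and stained with 0.4% SRB.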

[4] = target: T1, Heat shock protein HSP 90-alpha (Homo sapiens, UniProt P07900); assay: Effective concentration against heat shock protein HSP90-alpha in SKBr3 cells; format: functional, cell-based
[5] = tested on: RPTEC; assay: Inhibitory concentration of compound against human renal proximal tubular epithelial cells (RPTEC) was determined; format: functional, cell-based
Procedure, shortened: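 Pre-seeded normal human renal proximal tubular epithelial cells were equilibrated 3 h at 37 °C, 5% CO2, then given fresh medium. Cells were treated with drug or DMSO for 72 h.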

[6] = tested on: RPTEC; assay: Selective inhibition for renal proximal tubular epithelial cells (RPTEC) to that of SKBr3 cells; format: functional, Homo sapiens
[7] = target: T1, Heat shock protein HSP 90-alpha; assay: Effective concentration against heat shock protein HSP90-alpha in MDA-MB-468 cells; format: functional, cell-based
[8] = target: T1, Heat shock protein HSP 90-alpha; assay: Effective concentration of compound against heat shock protein HSP90 determined in normal heart cells
[9] = target: T1, Heat shock protein HSP 90-alpha; assay: Effective concentration of compound against heat shock protein HSP90 determined in normal lung cells
[10] = target: T1, Heat shock protein HSP 90-alpha; assay: Effective concentration of compound against heat shock protein HSP90 determined in normal brain cells

C#CCCCn1c(Sc2cc(Cl)cc(Cl)c2)nc2c(N)ncnc21
IC50 [1]: 60.5 µM
EC50 [2]: 30.4 µM
IC50 [3]: 144 µM

C#CCCCn1c(Sc2cc(OC)c(OC)c(OC)c2I)nc2c(N)ncnc21
IC50 [1]: 100 µM
EC50 [2]: 3.1 µM
IC50 [3]: > 75 µM

COc1cc(Cc2nc3c(N)ncnc3n2CCOC(C)C)cc(OC)c1OC
IC50 [1]: 28.7 µM
EC50 [4]: 5.1 µM and 3.6 µM
IC50 [5]: > 200 µM
IC50 [3]: 71.1 µM
Selectivity [6]: >100
EC50 [7]: 5.8 µM

CCCCn1c(Sc2cc(OC)c(OC)c(OC)c2Cl)nc2c(N)ncnc21
IC50 [1]: 22.8 µM
EC50 [2]: 0.85 µM
IC50 [3]: 14.7 µM

CCCCn1c(S(=O)(=O)c2cc(OC)c(OC)c(OC)c2)nc2c(N)ncnc21
IC50 [1]: 315 µM
EC50 [2]: > 50 µM
IC50 [3]: 85.8 µM

COc1cc([S+]([O-])c2nc3c(N)ncnc3n2CCOC(C)C)cc(OC)c1OC (stereo not drawn)
IC50 [1]: 43.9 µM
EC50 [2]: 2.3 µM
IC50 [3]: 66.2 µM

C#CCCCn1c(Sc2ccc(OC)cc2OC)nc2c(N)ncnc21
IC50 [1]: > 150 µM
EC50 [2]: 2 µM
IC50 [3]: > 150 µM

COc1cc(Sc2nc3c(N)ncnc3n2CCOC(C)C)c(Cl)cc1Cl
IC50 [1]: 58.3 µM
EC50 [2]: 5 µM
IC50 [3]: 16.1 µM

CCCCn1c(Sc2cc(OC)c(OC)c(OC)c2)nc2c(N)ncnc21
IC50 [1]: 88.5 µM
EC50 [2]: 3.1 µM
IC50 [3]: 65.4 µM

C#CCCCn1c(Sc2cc(OC)ccc2OC)nc2c(N)ncnc21
IC50 [1]: 3.2 µM
EC50 [4]: 0.16 µM
EC50 [2]: 0.19 µM
IC50 [5]: 31.4 µM
EC50 [8]: 66.3 µM
EC50 [9]: > 75 µM
IC50 [3]: 1.9 µM
Selectivity [6]: 16.5
EC50 [10]: 30.5 µM

C#CCCCn1c(Sc2ccc(C(C)=O)cc2)nc2c(N)ncnc21
IC50 [1]: > 150 µM
EC50 [2]: 2.7 µM
IC50 [3]: > 150 µM

CCCCn1c(S(=O)(=O)c2cc(OC)c(OC)c(OC)c2Cl)nc2c(N)ncnc21
IC50 [1]: 12.4 µM
EC50 [2]: 4.8 µM
IC50 [3]: 36.7 µM

C#CCCCn1c(Sc2cccc(OC)c2)nc2c(N)ncnc21
IC50 [1]: 28.3 µM
EC50 [2]: 0.97 µM
IC50 [3]: 36.2 µM

COc1c(Cl)c(Sc2nc3c(N)ncnc3n2CCOC(C)C)c(Cl)c(OC)c1OC
IC50 [1]: 13.8 µM
EC50 [2]: 2.1 µM
IC50 [3]: 10.1 µM

Nc1[nH]cnc2nc(Sc3cc(Cl)c(Cl)cc3Cl)nc1-2
IC50 [1]: 47.8 µM
EC50 [2]: 15.4 µM
IC50 [3]: 36 µM

C#CCCCn1c(Sc2cc(OC)ccc2I)nc2c(N)ncnc21
EC50 [4]: 0.03 µM
EC50 [2]: 0.05 µM
IC50 [5]: 3.3 µM
EC50 [8]: 26.7 µM
EC50 [9]: 29.7 µM
IC50 [3]: 0.57 µM
EC50 [10]: 30.5 µM

C#CCCCn1c(Sc2ccccc2CO)nc2c(N)ncnc21
IC50 [1]: > 400 µM
EC50 [2]: 85.1 µM
IC50 [3]: > 500 µM

COc1cccc(Sc2nc3c(N)ncnc3n2CCOC(C)C)c1
IC50 [1]: 47.6 µM
EC50 [2]: 2.8 µM
IC50 [3]: 42.3 µM

CCCCn1c([S+]([O-])c2cc(OC)c(OC)c(OC)c2)nc2c(N)ncnc21 (stereo not drawn)
IC50 [1]: 110.3 µM
EC50 [2]: 76.5 µM
IC50 [3]: 43.9 µM

COc1cc(Sc2nc3c(N)nc(F)nc3n2CCOC(C)C)cc(OC)c1OC
IC50 [1]: 23.5 µM
EC50 [2]: 2.5 µM
IC50 [3]: 41.2 µM

C#CCCCn1c(Sc2cc(OC)c(OC)c(OC)c2)nc2c(N)ncnc21
IC50 [1]: 22.3 µM
EC50 [4]: 4.2 µM
EC50 [2]: 1.5 µM
IC50 [5]: 120 µM
IC50 [3]: 27.2 µM
Selectivity [6]: 4.4
EC50 [7]: 2.8 µM

C#CCCCn1c(Sc2cc(Cl)ccc2Cl)nc2c(N)ncnc21
IC50 [1]: 26.5 µM
EC50 [2]: 2.1 µM
IC50 [3]: 44.1 µM

CCCCn1c(Sc2cc(OC)c(OC)c(OC)c2Cl)nc2c(N)nc(F)nc21
IC50 [1]: 26.3 µM
EC50 [2]: 2.4 µM
IC50 [3]: 20.7 µM

C#CCCCn1c(Sc2cc(Cl)c(Cl)cc2Cl)nc2c(N)ncnc21
IC50 [1]: 58 µM
EC50 [2]: 8.5 µM
IC50 [3]: 48.4 µM

C#CCCCn1c(Sc2cc3c(cc2Br)OCO3)nc2c(N)ncnc21
IC50 [1]: 0.3 µM
EC50 [4]: 0.02 µM
EC50 [2]: 0.03 µM
IC50 [5]: 4.1 µM
EC50 [8]: 65.3 µM
EC50 [9]: 14.7 µM
IC50 [3]: 0.2 µM
Selectivity [6]: 20.5
EC50 [10]: 40.2 µM

C#CCCCn1c(Sc2cc(OC)c(OC)c(OC)c2Cl)nc2c(N)ncnc21
EC50 [2]: 0.18 µM
IC50 [5]: 54.5 µM
IC50 [3]: 9.4 µM

COc1cccc(S(=O)(=O)c2nc3c(N)ncnc3n2CCOC(C)C)c1
IC50 [1]: 170 µM
EC50 [2]: > 50 µM
IC50 [3]: 57.6 µM

C#CCCCn1c(Cc2cc(OC)c(OC)c(OC)c2)nc2c(N)ncnc21
IC50 [1]: 14.7 µM
EC50 [4]: 3.6 µM
IC50 [3]: 40.5 µM
EC50 [7]: 3.5 µM

C#CCCCn1c(Sc2cc(OC)c(OC)c(OC)c2)nc2c(N)nc(F)nc21
IC50 [1]: 20.9 µM
EC50 [4]: 2 µM
EC50 [2]: 1.5 µM
IC50 [3]: 18.2 µM
EC50 [7]: 2.2 µM
